In ChEMBL document CHEMBL1127292, “Inhibition of myeloperoxidase release from rat polymorphonuclear leukocytes by a series of azachalcone derivatives” (J Med Chem, 1994) one finds IC50 and inhibition data, which are given here for 33 molecules.

pIC50: −log10 of the molar value.

The species named for assay [1] is Rattus norvegicus. The assay can be described thus: Ability to inhibit N-formyl-methionyl-leucyl-phenylalanine (fMLP)-stimulated release of myeloperoxidase (MPO) from rat polymorphonuclear leukocytes (PMN). It counts as functional. Summed up: (§1)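 Peritoneal PMN were taken from Harlan Sprague-Dawley rats (150-250 g), with >90% viability by trypan blue and >90% PMN by Wright-Giemsa stain. Cells in suspension (2 × 10^7 cells/mL) were stimulated with 0.1 μM fMLP for 30 min at 37 °C in the presence of test agent. MPO in the supernatant was measured by MPO-catalyzed oxidation of o-dianisidine.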

For assay [2], the species on record is Rattus norvegicus. Put plainly: Tested for ability at 50 uM to inhibit N-formyl-methionyl-leucyl-phenylalanine (fMLP) stimulated release of Myeloperoxidase (MPO) from rat polymorphonuclear leukocytes (PMN). It counts as functional. The procedure, abridged:
as §1

In assay [1], `O=c1cc(-c2cccnc2)oc2ccccc12` gave a pIC50 of less than 4.00. The same measure, in the same setting: next, `COc1cc(C(=O)/C=C/c2cc[n+](C)cc2)cc(OC)c1OC`: less than 4.30; `CO/N=C(\C=C\c1ccncc1)c1cc(OC)c(OC)c(OC)c1`: less than 4.00; `O=C(/C=C/c1ccncc1)c1ccc(Cl)cc1`: 4.22.

`COc1cc(C(=O)/C=C/c2ccncc2)cc(OC)c1OC` showed a pIC50 in assay [1] of 5.15. Consider `O=C(/C=C/c1ccncc1)c1ccccc1`, for which, in assay [1], the pIC50 is 4.31. In assay [1], `O=C(/C=C/c1ccncc1)c1cccc(Cl)c1` showed a negative logarithm of the IC50 (pIC50) of 4.16. Turning to `O=C(/C=C/c1ccncc1)c1cccs1`, the pIC50 in assay [1] is 4.52. The same measure, in the same setting: in the case of `COc1cc(C(O)/C=C/c2ccncc2)cc(OC)c1OC` (stereo not drawn) it was less than 4.00; in that of `N#Cc1cccc(C(=O)/C=C/c2ccncc2)c1`, 4.07. On the same count and under the same terms, next, `CN(C)c1cccc(C(=O)/C=C/c2ccncc2)c1`: 4.72; `N#Cc1ccc(C(=O)/C=C/c2ccncc2)cc1`: 3.91. Still for that read-out and setting: in the case of `COc1cc(C(=O)/C=C/c2cccnc2)cc(OC)c1OC` it was 4.52; in that of `C(=C\c1noc2ccccc12)/c1ccncc1`, less than 4.00; in that of `CSc1ccc(C(=O)/C=C/c2ccncc2)cc1`, 4.48.

In turn, `O=C(c1ccccc1)c1cccc(-c2cccnc2)c1` showed a pIC50 in assay [1] of less than 4.00. The molecule `O=C(/C=C/c1ccncc1)c1ccco1` showed a pIC50 in assay [1] of 4.30. Regarding `COc1cc(C(=O)/C(C)=C/c2ccncc2)cc(OC)c1OC`, the pIC50 in assay [1] is less than 4.00. Still for that read-out and setting: in the case of `O=C1c2ccccc2-c2cccc(-c3cccnc3)c21` it was less than 4.00; in that of `O=C(/C=C/c1ccncc1)c1cccc(C(F)(F)F)c1`, 4.39. Same read-out and setting: in the case of `COc1cc(C(=O)/C=C/c2ccccn2)cc(OC)c1OC` it was 4.74.

In the case of `Cc1cccc(C(=O)/C=C/c2ccncc2)c1`, the pIC50 in assay [1] was 4.41.

In the case of `CC(C)(C)c1ccc(C(=O)/C=C/c2ccncc2)cc1`, the pIC50 in assay [1] was 4.33. Still for that read-out and setting: in the case of `COc1cc(C(=O)/C=C(\C)c2ccncc2)cc(OC)c1OC` it was less than 4.00; in that of `O=C1c2ccccc2-c2ccc(-c3cccnc3)cc21`, less than 4.00. Same read-out and setting: in the case of `O=C(C#Cc1ccncc1)c1ccccc1` it was 4.80. As for `O=C(c1ccccc1)c1ccccc1-c1cccnc1`, the negative-log IC50 (pIC50) in assay [1] was less than 4.00. On the same count and under the same terms, in the case of `CN(C)c1ccc(C(=O)/C=C/c2ccncc2)cc1` it was 4.96. In turn, `O=C(/C=C/c1ccncc1)c1ccc(C(F)(F)F)cc1` had a negative-log IC50 (pIC50) in assay [1] of 3.69. In assay [1], `O=C(c1ccccc1)c1ccc2ncccc2c1` gave a pIC50 of less than 4.00.

Consider `COc1cc(/C=C\C(=O)c2ccncc2)cc(OC)c1OC`, for which the inhibition at 50 µM in assay [2] is 28%. With `COc1cc(C(=O)CCc2ccncc2)cc(OC)c1OC`, the pIC50 in assay [1] is less than 4.00. Still for that read-out and setting: in the case of `O=C(c1ccccc1)c1ccc(-c2cccnc2)cc1` it was less than 4.00.

For orientation: pIC50 means the IC50 on a negative log10 scale, so that one unit is a factor of ten. A high value points to a low IC50. By inhibition is commonly meant the change of the read-out against control, counted positive when it falls. The low end stands for a weak effect, the high end for a strong effect.
